{"source": "ChEMBL document CHEMBL3232734", "about": "“Nitric oxide (NO) releasing poly ADP-ribose polymerase 1 (PARP-1) inhibitors targeted to glutathione S-transferase P1-overexpressing cancer cells” (J Med Chem, 2014)", "key": {"[1]": {"test": "Prodrug activation assessed as GSH reactivity in aqueous phosphate buffer at pH 7.4 by UV-Visible spectrophotometer analysis", "format": "physicochemical", "outline": "(§1)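 UV–vis kinetics at 37 °C in 0.1 M phosphate buffer, pH 7.4, with 50 μM DTPA and 4 mM GSH, with or without 40 nM recombinant GSTP1 or GSTA1. Substrate (typically 10 μM) added after thermal equilibration. Ratios are k with enzyme over k with GSH alone.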"}, "Tumour [2]": {"test_system": "Tumour", "test": "Drug uptake in tumor of NCr nu/nu athymic mouse xenografted with human A549 cells at 92 umol/kg, iv administered two times a week for 4 weeks", "format": "ADME, organism-based, Neoplasm", "conditions": "in vivo, 672 h", "outline": "(§2)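 A549 cells (RPMI 1640 + 10% FBS, ≤4 passages) harvested at 70–80% confluence, 5 × 10^6 cells in PBS implanted s.c.; at ~3 mm × 3 mm tumors, mice randomized into groups of 12. Tail-vein injection at 92 μmol/kg in 20 μL DMSO, twice weekly for 4 weeks; saline or DMSO controls. Tumors caliper-measured twice weekly, volume = π/2 × L × W². Tumors resected at end, frozen, extracted for metabolite analysis by LC/MS.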"}, "A549 [3]": {"test_system": "A549", "test": "Induction of endoplasmic reticulum stress in human A549 cells assessed as protein glutathionylation after 8 hrs by immunoblot analysis", "format": "functional, cell-based"}, "A549 [4]": {"test_system": "A549", "test": "Induction of apoptosis in human A549 cells assessed as cleaved PARP level by immunoblot analysis", "format": "functional, cell-based", "outline": "(§3)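 A549 cells treated with compound, lysed and immunoblotted for cleaved caspase 8, caspases 3 and 7, and PARP (full-length and cleaved). Caspase 8 was read within 6 h at 1 μM. Representative of at least three independent experiments.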"}, "[5]": {"target": "T1, MAP kinase p38 (Homo sapiens) (UniProt O15264+Q15759+Q16539+P53778)", "test": "Induction of p38 phosphorylation in human A549 cells within 15 mins after drug treatment by immunoblot analysis", "format": "cell-based", "outline": "(§4)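 A549 cells treated with compound and p38 phosphorylation followed by immunoblot from 15 min to 8 h after the start of treatment. At least three independent experiments.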"}, "A549 [6]": {"test_system": "A549", "test": "Induction of apoptosis in human A549 cells assessed as cleaved caspase 7 level by immunoblot analysis", "format": "functional, cell-based", "outline": "as §3"}, "A549 [7]": {"test_system": "A549", "test": "Induction of endoplasmic reticulum stress in human A549 cells assessed as upregulation of CHOP protein expression by immunoblot analysis", "format": "functional, cell-based"}, "[8]": {"target": "Poly [ADP-ribose] polymerase 1 (Homo sapiens, UniProt P09874)", "sequence (P09874 whole entry)": "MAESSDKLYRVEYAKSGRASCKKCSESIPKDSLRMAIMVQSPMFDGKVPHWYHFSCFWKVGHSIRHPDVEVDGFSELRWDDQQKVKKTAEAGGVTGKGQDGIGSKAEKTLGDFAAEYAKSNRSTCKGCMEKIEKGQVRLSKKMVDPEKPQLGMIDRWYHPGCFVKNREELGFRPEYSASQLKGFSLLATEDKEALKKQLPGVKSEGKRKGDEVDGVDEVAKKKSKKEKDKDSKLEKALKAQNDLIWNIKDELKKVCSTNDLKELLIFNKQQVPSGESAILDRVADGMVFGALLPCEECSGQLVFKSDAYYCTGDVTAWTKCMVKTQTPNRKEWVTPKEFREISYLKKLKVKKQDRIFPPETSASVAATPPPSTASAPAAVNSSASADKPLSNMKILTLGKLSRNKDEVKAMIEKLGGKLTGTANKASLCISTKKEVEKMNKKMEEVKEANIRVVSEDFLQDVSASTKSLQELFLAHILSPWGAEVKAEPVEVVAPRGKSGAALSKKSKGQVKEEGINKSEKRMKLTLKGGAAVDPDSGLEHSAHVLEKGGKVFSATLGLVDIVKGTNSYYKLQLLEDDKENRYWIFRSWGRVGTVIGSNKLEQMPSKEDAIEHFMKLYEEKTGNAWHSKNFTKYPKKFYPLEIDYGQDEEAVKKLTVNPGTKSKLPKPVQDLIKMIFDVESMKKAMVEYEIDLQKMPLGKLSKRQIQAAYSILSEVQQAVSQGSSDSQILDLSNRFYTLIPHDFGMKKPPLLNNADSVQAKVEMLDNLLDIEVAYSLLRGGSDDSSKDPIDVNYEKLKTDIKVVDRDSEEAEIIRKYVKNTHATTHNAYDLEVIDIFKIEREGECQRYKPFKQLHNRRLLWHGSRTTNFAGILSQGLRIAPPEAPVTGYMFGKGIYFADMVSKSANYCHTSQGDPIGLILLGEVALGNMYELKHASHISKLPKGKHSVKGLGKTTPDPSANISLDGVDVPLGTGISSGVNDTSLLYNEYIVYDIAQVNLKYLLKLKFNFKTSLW", "test": "Inhibition of PARP-1 (unknown origin) assessed as incorporation of biotinylated poly ADP-ribose onto histone proteins at 0.1 to 1000 nM by colorimetric analysis in presence of GSH and GSTP1", "outline": "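PARP activity measured with a colorimetric histone biotinylated poly(ADP-ribose) incorporation kit. GSH (4 mM) with or without 40 nM GSTP1 in PBS pH 7.4 was preincubated 10 min at 37 °C. Reaction started by adding prodrug (10 μM substrate) and ran a further 10 min; absorbance read at 450 nm. Inhibitors tested over 0.01 nM–1 μM.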"}, "[9]": {"target": "T1, MAP kinase p38 (Homo sapiens)", "test": "Induction of p38 phosphorylation in human A549 cells after 8 hrs by immunoblot analysis", "format": "cell-based", "outline": "as §4"}, "Mus musculus": {"test_system": "Mus musculus", "test": "Systemic toxicity in NCr nu/nu athymic mouse xenografted with human A549 cells assessed as body weight at 92 umol/kg, iv administered two times a week for 4 weeks (reference value: 25.0 +/-0.78 gms)", "format": "organism-based", "conditions": "in vivo, 672 h"}, "A549 [10]": {"test_system": "A549", "test": "Induction of apoptosis in human A549 cells assessed as cleaved caspase 8 level at 1 uM within 6 hrs after drug treatment by immunoblot analysis", "format": "functional, cell-based", "outline": "as §3"}, "U-937": {"test_system": "U-937", "test": "Drug metabolism in human U937 cells assessed as nitric oxide release at 5 uM by LC/MS/MS analysis in presence of GSH/GSTP1", "conditions": "u-937, 5 µM"}, "A549 [11]": {"test_system": "A549", "test": "Induction of endoplasmic reticulum stress in human A549 cells assessed as protein glutathionylation measured within 1 hr post-drug treatment by immunoblot analysis", "format": "functional, cell-based"}, "A549 [12]": {"test_system": "A549", "test": "Induction of endoplasmic reticulum stress in human A549 cells assessed as upregulation of ATF4 protein expression by immunoblot analysis", "format": "functional, cell-based"}, "A549 [13]": {"test_system": "A549", "test": "Induction of apoptosis in human A549 cells assessed as cleaved caspase 3 level by immunoblot analysis", "format": "functional, cell-based", "outline": "as §3"}, "A549 [14]": {"test_system": "A549", "test": "Anticancer activity against human A549 cells assessed as reduction in number of colonies at 1 uM in presence of 3 nM proteasome inhibitor bortezomib by colony forming assay", "format": "functional, cell-based", "outline": "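A549 colony forming assay after combined treatment with the proteasome inhibitor bortezomib.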"}, "A549 [15]": {"test_system": "A549", "test": "Anticancer activity against human A549 cells xenografted in NCr nu/nu athymic mouse assessed as reduction of tumor growth at 92 umol/kg, iv administered two times a week for 4 weeks", "format": "functional, organism-based", "outline": "as §2"}, "[16]": {"target": "Glutathione S-transferase P (Homo sapiens, UniProt P09211)", "sequence (P09211 whole entry)": "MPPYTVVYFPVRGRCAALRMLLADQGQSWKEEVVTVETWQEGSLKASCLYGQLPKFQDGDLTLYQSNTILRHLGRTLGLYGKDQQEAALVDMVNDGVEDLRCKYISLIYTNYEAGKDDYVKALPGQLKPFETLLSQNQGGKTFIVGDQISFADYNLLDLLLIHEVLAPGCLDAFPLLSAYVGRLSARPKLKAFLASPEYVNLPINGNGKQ", "test": "Ratio of prodrug activation in presence of GSH and recombinant GSTP1 (unknown origin) to prodrug activation in presence of GSH by UV-Visible spectrophotometry", "outline": "as §1, with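 “equilibration. Absorbance followed at 302 nm; first-order rate from an exponential fit.” for “equilibration.”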"}, "A549 [17]": {"test_system": "A549", "test": "Induction of apoptosis in human A549 cells assessed as cleaved PARP level after 8 hrs by immunoblot analysis", "format": "functional, cell-based", "outline": "as §3"}, "A549 [18]": {"test_system": "A549", "test": "Drug metabolism in human A549 cells assessed as nitric oxide release at 10 uM by LC/MS/MS analysis in presence of GSH/GSTP1", "format": "ADME, cell-based", "conditions": "a549, 10 µM", "outline": "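A549 cells were plated in 75 cm2 flasks and grown overnight at 37 °C, then treated with 10 μM compound for varying times up to 1 h. Cells were lysed in 10 mM HCl/acetonitrile, 5-sulfosalicylic acid was added, and the precipitate was spun off at 12000g for 15 min. Supernatant was filtered and metabolites were identified by positive-ion LC/MS/MS (Q-TOF, C18, water/acetonitrile/0.1% formic acid gradient).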"}, "[19]": {"target": "T2, Glutathione S-transferase A1 (Homo sapiens, UniProt P08263)", "T2 sequence (P08263 whole entry)": "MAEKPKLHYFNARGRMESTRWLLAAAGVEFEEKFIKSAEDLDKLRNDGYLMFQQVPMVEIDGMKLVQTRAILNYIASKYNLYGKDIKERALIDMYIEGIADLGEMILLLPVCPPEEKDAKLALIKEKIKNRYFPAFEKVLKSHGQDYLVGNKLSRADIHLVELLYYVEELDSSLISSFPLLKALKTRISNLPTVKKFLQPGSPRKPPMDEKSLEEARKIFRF", "test": "Ratio of prodrug activation in presence of GSH and recombinant GSTA1 (unknown origin) to prodrug activation in presence of GSH by UV-Visible spectrophotometry", "outline": "as §1, with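 “equilibration. Absorbance followed at 302 nm; first-order rate from an exponential fit.” for “equilibration.”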"}, "[20]": {"target": "Eukaryotic translation initiation factor 2 subunit 1 (Homo sapiens) (UniProt P05198)", "sequence (P05198 whole entry)": "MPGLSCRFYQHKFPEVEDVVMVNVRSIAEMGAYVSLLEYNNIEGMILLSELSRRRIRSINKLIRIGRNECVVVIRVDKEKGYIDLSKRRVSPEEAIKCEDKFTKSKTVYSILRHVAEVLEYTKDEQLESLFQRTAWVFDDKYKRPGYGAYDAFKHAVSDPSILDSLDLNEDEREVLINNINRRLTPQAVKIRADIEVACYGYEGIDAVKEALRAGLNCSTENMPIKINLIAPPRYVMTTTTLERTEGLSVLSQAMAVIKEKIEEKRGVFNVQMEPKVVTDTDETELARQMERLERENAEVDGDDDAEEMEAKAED", "test": "Induction of eIF2-alpha phosphorylation in human A549 cells by immunoblot analysis", "format": "cell-based"}, "A549 [21]": {"test_system": "A549", "test": "Induction of endoplasmic reticulum stress in human A549 cells assessed as upregulation of BiP protein expression by immunoblot analysis", "format": "functional, cell-based"}, "Tumour [22]": {"test_system": "Tumour", "test": "Drug metabolism in tumor of NCr nu/nu athymic mouse xenografted with human A549 cells assessed as metabolite formation at 92 umol/kg, iv administered two times a week for 4 weeks", "format": "ADME, organism-based, Neoplasm", "conditions": "in vivo, 672 h", "outline": "as §2"}}, "note": "Active and inactive are the calls of the source. The calls are words filed in the database; no cut-off is given here.", "data": [{"smiles": "CN(C)/[N+]([O-])=N\\Oc1cc(O/N=[N+](\\[O-])N2CCN(C(=O)c3cc(Cc4n[nH]c(=O)c5ccccc45)ccc3F)CC2)c([N+](=O)[O-])cc1[N+](=O)[O-]", "values": [{"measurement": "t1/2", "setting": "[1]", "result": 16, "unit": "min"}, {"measurement": "Drug uptake", "setting": "Tumour [2]", "result": "Active"}, {"measurement": "Activity", "setting": "A549 [3]", "result": "inactive"}, {"measurement": "Activity", "setting": "A549 [4]", "result": "Active"}, {"measurement": "Activity", "setting": "[5]", "result": "Active"}, {"measurement": "Activity", "setting": "A549 [6]", "result": "Active"}, {"measurement": "Activity", "setting": "A549 [7]", "result": "Active"}, {"measurement": "inhibition", "setting": "[8]", "result": "Active"}, {"measurement": "Activity", "setting": "[9]", "result": "Active"}, {"measurement": "Activity", "setting": "Mus musculus", "result": 25.3, "unit": "g"}, {"measurement": "Activity", "setting": "A549 [10]", "result": "Active"}, {"measurement": "Drug metabolism", "setting": "U-937", "result": "metabolite_detected"}, {"measurement": "Activity", "setting": "A549 [11]", "result": "Active"}, {"measurement": "Activity", "setting": "A549 [12]", "result": "Active"}, {"measurement": "Activity", "setting": "A549 [13]", "result": "Active"}, {"measurement": "inhibition", "setting": "A549 [14]", "result": "Active"}, {"measurement": "growth inhibition (GI)", "setting": "A549 [15]", "result": "Active"}, {"measurement": "Ratio", "setting": "[16]", "result": 13.3}, {"measurement": "Activity", "setting": "A549 [17]", "result": "Active"}, {"measurement": "Drug metabolism", "setting": "A549 [18]", "result": "metabolite_detected"}, {"measurement": "Ratio", "setting": "[19]", "result": 9.2}, {"measurement": "Activity", "setting": "[20]", "result": "Active"}, {"measurement": "Activity", "setting": "A549 [21]", "result": "Active"}, {"measurement": "Drug metabolism", "setting": "Tumour [22]", "result": "metabolite_detected"}]}]}
